5-HT1A blocker: 5-HT1a (human) receptor antagonism; CHO 5-HT1a Ga15 NFAT-bla reporter, antagonist mode; inhibition, % at 10 µM; P08908; AID 612; actives 0.68% (n = 62,000);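 active means inhibition above the mean of all tested compounds plus 3 SD, cut at about 43% in these data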;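 further: receptor stimulated by 5-CT agonist at 100 nM near EC80; beta-lactamase reporter measured by ratiometric fluorescence of a cleavable substrate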
HTR1A agonist: agonists of human 5-HT1a serotonin receptor | P08908 | CHO 5-HT1a Ga15 NFAT-bla reporter, FRET ratio; 0% basal, 100% maximal reference agonist | activation, % at 10 µM | actives 0.56% (n = 65,000) | AID 567;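 active means activation above the screen-wide mean activation plus 3 SD, cut at about 19% in these data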;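 further: 0% = DMSO wells and 100% = 5-CT at EC100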
S1P1 ag pot: agonists and agonism potentiators of human S1P1 receptor; activation, % at 9.5 µM; S1P1 CRE-bla cells, forskolin, beta-lactamase FRET, potentiator mode; S1P1 agonist co-added at EC20, 2 nM; 100% = saturating reference agonist, 0% = basal; actives 0.57% (n = 56,000); P21453;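 active means activation above a cutoff set at the mean activation of all tested compounds plus 3 SD, cut at about 54% in these data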;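 further: forskolin at 4 µM as EC80 and the EC20 agonist is SEW2871; 100% = SEW2871 at its EC100 plus forskolin at EC80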
Target sequence (P21453 whole entry, looked up): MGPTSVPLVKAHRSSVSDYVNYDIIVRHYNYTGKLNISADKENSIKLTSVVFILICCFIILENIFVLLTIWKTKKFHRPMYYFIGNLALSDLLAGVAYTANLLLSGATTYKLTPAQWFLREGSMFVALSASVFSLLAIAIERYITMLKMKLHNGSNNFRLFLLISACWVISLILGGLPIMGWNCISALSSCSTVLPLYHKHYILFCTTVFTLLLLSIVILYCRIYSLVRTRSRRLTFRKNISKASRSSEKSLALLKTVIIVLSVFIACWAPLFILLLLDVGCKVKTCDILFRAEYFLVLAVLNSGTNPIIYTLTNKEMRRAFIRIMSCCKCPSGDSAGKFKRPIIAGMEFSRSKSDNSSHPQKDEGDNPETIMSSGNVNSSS
HTR1E antagonist: blocks the human 5-HT1E serotonin receptor. P28566. CHO 5-HT1E Ga15 NFAT-bla reporter, FRET, antagonist. inhibition, % at 6 µM. actives 0.99% (n = 65,000). AID 571;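 active means inhibition above a set limit, the mean inhibition across every tested compound plus 3 SD, cut at about 29% in these data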;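 further: signal is the 460 over 535 nm emission ratio of beta-lactamase substrate; 0% = agonist plus DMSO wells and 100% = wells without agonist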
5HT1E ag: activates the human 5-HT1E serotonin receptor. AID 574. CHO 5-HT1E Ga15 NFAT-bla reporter, FRET; 0% DMSO wells, 100% control agonist wells. actives 0.69% (n = 65,000). activation, % at 6 µM. P28566;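 active means activation above a set limit, the screen-wide mean activation plus 3 SD, cut at about 8.5% in these data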;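 further: 100% = positive control agonist at 1 µM giving full maximal response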
S1P3 ag: S1P3 (human) receptor agonism; activation, % at 4.5 µM; actives 0.1% (n = 60,000); S1P3 NFAT-BLA reporter cells, FRET ratio; relative to 1 µM S1P, basal subtracted;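 active means activation above the screen-wide mean plus 3 SD, cut at about 4.5% in these data, passing the limit was not always enough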
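Assay system: CHO cells stably expressing human S1P3, Gα16 and NFAT-β-lactamase reporter. Timing: overnight plating, 4 h compound 37 °C, 2 h substrate RT. Signal: β-lactamase FRET emission ratio 460/535 nm. Measure: percent activation versus median 1 µM S1P response, basal-subtracted, per plate. Repeats: primary screen single test, confirmation screen in triplicate.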
* marks the source's active call; other numbers are inactive results; · = no result given. Rows were chosen to be rich in hits. Some 3% of all compounds tested hit in one or more screens of this group.

SMILES | 5-HT1A blocker | HTR1A agonist | S1P1 ag pot | HTR1E antagonist | 5HT1E ag | S1P3 ag
COc1ccc(-c2nnc3sc(-c4cccs4)nn23)cc1OC | -16.3 | 0.6 | -29.3 | 35.8* | 1.3 | 0.2
Cc1ccc(-n2ncc3c(=O)n(CC(=O)NCC4CCCO4)cnc32)cc1 (configuration not stated) | 2.1 | -2.3 | 5.0 | -6.3 | 0.0 | -0.3
CCOC(=O)c1c(NC(=O)c2nn(CC)cc2Br)c(C#N)cn1-c1ccccc1 | 18.0 | 1.4 | -25.7 | 40.0* | -0.1 | -0.3
CC(=O)Nc1ccc(S(=O)(=O)CCC#N)cc1 | -4.6 | -0.7 | 2.6 | -10.8 | 0.2 | 0.3
O=C(Nc1ccc2c(c1)OCCO2)C1CCCN1S(=O)(=O)c1cccc2cccnc12 (configuration not stated) | 4.7 | 75.4* | 6.2 | 0.6 | -0.6 | -0.1
CC1(C)CC(=O)C2=C(C1)Nc1ncnn1C2c1ccccn1 (configuration not stated) | 0.4 | 0.4 | -9.1 | 2.0 | 0.3 | -0.9
O=C(CSc1nc2ccccc2o1)Nc1nc2ccccc2s1 | -5.1 | -1.2 | -8.8 | 0.7 | -0.9 | 0.7
COc1ccccc1CN(Cc1cc2c(C)ccc(C)c2[nH]c1=O)Cc1nnnn1Cc1ccco1 | 17.1 | 1.8 | -14.2 | 1.3 | 0.3 | -0.5
COc1ccc(OC)c(N=c2oc3cc(O)ccc3cc2C(N)=O)c1 | -52.8 | 39.1* | -73.8 | -21.1 | 12.1* | 4.1
Cc1cc(Nc2cccc(F)c2)nc(-c2ccccc2O)n1 | 36.6 | -1.8 | 2.7 | 31.1* | 0.0 | 0.8
Cc1c(/C=N/n2cnnc2)c2ccccc2n1CCOc1ccc(Cl)cc1 | -7.0 | 3.0 | · | 33.0* | 0.8 | ·
O=C1CN(C(=O)c2ccco2)C(c2ccccc2)c2cc(Cl)ccc2N1 (configuration not stated) | 4.9 | 1.7 | -5.7 | 4.6 | 0.2 | -0.4
O=C(O)C1CCCCC1C(=O)NCCc1ccc(Cl)cc1 (configuration not stated) | -1.4 | -4.3 | -1.7 | -12.9 | 21.3* | 0.5
COc1ccccc1C1N(c2ccc(F)cc2)C(=O)C2CCCN21 (configuration not stated) | -17.3 | -0.3 | 7.8 | -12.2 | 1.1 | 0.4
CCCc1ccc(Oc2cn[nH]c2-c2ccc(O)cc2O)cc1 | 24.9 | -2.6 | 74.3* | 11.6 | -0.8 | -1.2
Fc1ccc(COc2ccc(/C=N/n3cnnc3)cc2)cc1 | 1.5 | -1.5 | 64.5* | 3.7 | 1.1 | -1.4
Cc1ccc(S(=O)(=O)N(C)Cc2ccc(-c3nnco3)cc2)cc1 | 16.5 | -0.7 | 22.2 | 0.8 | -0.2 | 0.4
Cc1ccc2oc(=O)n(CCOc3ccccc3Cl)c2c1 | 24.5 | -0.1 | 4.6 | 32.1* | -1.8 | -1.4
CN(C)CCNC(=O)C(C(=O)c1ccc(F)cc1)n1ccccc1=O (configuration not stated) | 3.8 | 120.0* | -4.1 | 0.3 | 1.2 | -1.6
CCOc1ccc2[nH]c(S(=O)(=O)CC)nc2c1Cl | -5.3 | -0.2 | 4.1 | 14.2 | -0.6 | -1.0
CCn1c(COc2ccc3c(c2)OCO3)nnc1SCC(=O)c1ccccc1 | -3.8 | -0.6 | 13.9 | 5.8 | -0.5 | -0.1
CCOC(=O)N1CCC(N2Cc3cccc(C(=O)N4CC(C)CC(C)C4)c3C2=O)CC1 (configuration not stated) | 2.8 | -0.3 | 15.4 | -3.3 | 0.5 | 0.3
CN(C)c1nc(N)nc(CSc2n[nH]c(-c3ccccc3)n2)n1 | -15.1 | -1.6 | -57.0 | 29.7* | 0.2 | 2.0
CCOC(=O)c1c(NC(=O)CSc2nnnn2C)sc(CC)c1C | 1.6 | -1.9 | -7.5 | 12.9 | -0.8 | -0.4
CC(C)(C)n1nnnc1C(c1ccccc1F)N(Cc1ccco1)CC1CCCO1 (configuration not stated) | 39.6 | -1.0 | -4.3 | 11.3 | -0.5 | -0.3
O=C(CCCN1CCC(c2ccccc2)C1)c1ccc2c(c1)OCCO2 (configuration not stated) | 81.8* | 5.8 | -9.9 | -1.1 | 7.8 | -0.3
COc1ccc(CCn2c(C)cc(C(=O)CSc3nnnn3C)c2C)cc1 | 1.3 | 2.5 | 6.8 | 5.5 | -0.7 | 14.2*
CSc1cccc(NC(=O)Nc2ccccc2)c1 | 25.9 | 0.1 | 11.1 | 17.5 | 10.1* | -1.8
O=C(O)C1CCCN(S(=O)(=O)c2ccc(Cl)s2)C1 (configuration not stated) | 6.3 | 0.1 | -13.0 | -8.2 | 0.9 | -0.1
Cc1cc(NC(=O)CSc2nc3ccccc3c(=O)n2C2CCCC2)no1 | 58.1* | 0.3 | · | 65.3* | 0.7 | 0.1

Screens: PubChem BioAssay, The Scripps Research Institute Molecular Screening Center
